Results on 8 molecules are retold here after ChEMBL document CHEMBL1126179, “Synthesis and anti-HIV activity of isonucleosides” (J Med Chem, 1992).

The nature of test [1]: In vitro cytotoxicity against uninfected ATH-8 (human T-cell) cell line. Format: functional. The settings on record: read-out: CD50 (the source's name). Summed up: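 Uninfected ATH-8 cells; the value is the dose that reduces viability by 50%. Concentrations tested up to […].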
Test [2] is described as follows: In vitro effective dose which provides 50% protection of ATH-8 cells against the cytopathic effect of HIV; range 5-10 uM. The class given is functional. The conditions noted are these: Homo sapiens, read-out: ED50 (the source's name). (In general: Damage to the host cells serves as the signal in cytopathic effect assays.)
The nature of test [3]: In vitro effective dose which provides 50% protection of ATH-8 cells against the cytopathic effect of HIV. The conditions noted are these: Homo sapiens, read-out: ED50 (the source's name). The class given is functional. The method, boiled down:
(§1)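 ATH-8 cells infected with HIV-1 (HTLV-III_B strain) and read as the dose giving 50% protection against viral cytopathic effect. Reported as a range from ≥3 experiments, each including a standard such as AZT.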

Test [4] can be described thus: In vitro effective dose which provides 50% protection of ATH-8 cells against the cytopathic effect of HIV; range 10-50 uM. Format: functional. The settings on record: Homo sapiens, read-out: ED50 (the source's name). Summed up: as §1
Test [5] concerns Human immunodeficiency virus 1. The test can be described thus: Concentration required to inhibit HIV replication by 50%. Format: functional, organism-based. Summed up:
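Human PBM from a normal donor, isolated by Ficoll-Hypaque and stimulated with PHA (5 μg/mL) for 24 h in RPMI 1640/15% FBS/IL-2. Cells plated at 5 × 10⁵ per well and infected with 20 TCID₅₀ of AZT-resistant patient isolate HIV-1 ERS 205pre, with drug added. Incubated at 37 °C for 7 days; half the medium and drug replaced on day 4. Day-7 supernatant p24 gag measured by radioimmunoassay.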

Test [6] in a line: In vitro effective dose which provides 50% protection of ATH-8 cells against the cytopathic effect of HIV; range 5-15 uM. The class given is functional. The conditions noted are these: Homo sapiens, read-out: ED50 (the source's name). The method, boiled down:
as §1

Test [7] can be described thus: In vitro effective dose which provides 50% protection of ATH-8 cells against the cytopathic effect of HIV; Range 5-10 uM. Format: functional. The settings on record: Homo sapiens, read-out: ED50 (the source's name).

For the molecule `Nc1ncnc2c1ncn2[C@H]1CC[C@@H](CO)O1`, the CC50 in test [1] is greater than 200 µM. In test [2], the EC50 amounted to 5 µM.
Take `Nc1ccn([C@H]2CO[C@@H](CO)C2)c(=O)n1`: the CC50 in test [1] is greater than 100 µM. Further, the EC50 in test [3] was greater than 100 µM.
With `Nc1nc(O)c2ncn([C@H]3CO[C@@H](CO)C3)c2n1`, the CC50 in test [1] is greater than 500 µM. Further, the EC50 in test [4] came out at 10 µM. In test [5], the IC50 (commonly the concentration needed to halve the response being measured) came out at 17.5 µM.
For `Nc1ncnc2c1ncn2[C@H]1CO[C@@H](CO)C1`, the CC50 in test [1] was greater than 100 µM. Besides, the EC50 in test [6] worked out at 5 µM. Moreover, half-maximal inhibition in test [5] (IC50) required 8.2 µM.
As to `Cc1cn([C@H]2CO[C@@H](CO)C2)c(=O)[nH]c1=O`, the CC50 in test [1] was greater than 100 µM. The EC50 in test [3] was greater than 100 µM.
`OC[C@H]1C[C@@H](n2cnc3c(O)ncnc32)CO1`: the CC50 in test [1] was greater than 100 µM. For the same molecule, the EC50 in test [3] was greater than 100 µM.
As for `Nc1nc(O)c2ncn([C@H]3CC[C@@H](CO)O3)c2n1`, the CC50 in test [1] is greater than 200 µM. Further, the EC50 in test [7] is 5 µM.
As for `O=c1[nH]cnc2c1ncn2[C@H]1CC[C@@H](CO)O1` [DIDANOSINE], 1.28 µM corresponded to half-maximal inhibition in test [5] (IC50).
